pIC50: −log10 of the molar value. Calls of active or inactive are those of the source. The rule behind the calls is not given here.
Key:
[1] = molecular target: T1, Class 1 phosphodiesterase PDEB1 (Trypanosoma brucei, UniProt Q8WQX9); experiment: Inhibition of Trypanosoma brucei recombinant TbrPDEB1 expressed in Sf21 insect cells assessed as reduction of [3H]-cAMP hydrolysis by scintillation proximity assay
T1 sequence (Q8WQX9 whole entry): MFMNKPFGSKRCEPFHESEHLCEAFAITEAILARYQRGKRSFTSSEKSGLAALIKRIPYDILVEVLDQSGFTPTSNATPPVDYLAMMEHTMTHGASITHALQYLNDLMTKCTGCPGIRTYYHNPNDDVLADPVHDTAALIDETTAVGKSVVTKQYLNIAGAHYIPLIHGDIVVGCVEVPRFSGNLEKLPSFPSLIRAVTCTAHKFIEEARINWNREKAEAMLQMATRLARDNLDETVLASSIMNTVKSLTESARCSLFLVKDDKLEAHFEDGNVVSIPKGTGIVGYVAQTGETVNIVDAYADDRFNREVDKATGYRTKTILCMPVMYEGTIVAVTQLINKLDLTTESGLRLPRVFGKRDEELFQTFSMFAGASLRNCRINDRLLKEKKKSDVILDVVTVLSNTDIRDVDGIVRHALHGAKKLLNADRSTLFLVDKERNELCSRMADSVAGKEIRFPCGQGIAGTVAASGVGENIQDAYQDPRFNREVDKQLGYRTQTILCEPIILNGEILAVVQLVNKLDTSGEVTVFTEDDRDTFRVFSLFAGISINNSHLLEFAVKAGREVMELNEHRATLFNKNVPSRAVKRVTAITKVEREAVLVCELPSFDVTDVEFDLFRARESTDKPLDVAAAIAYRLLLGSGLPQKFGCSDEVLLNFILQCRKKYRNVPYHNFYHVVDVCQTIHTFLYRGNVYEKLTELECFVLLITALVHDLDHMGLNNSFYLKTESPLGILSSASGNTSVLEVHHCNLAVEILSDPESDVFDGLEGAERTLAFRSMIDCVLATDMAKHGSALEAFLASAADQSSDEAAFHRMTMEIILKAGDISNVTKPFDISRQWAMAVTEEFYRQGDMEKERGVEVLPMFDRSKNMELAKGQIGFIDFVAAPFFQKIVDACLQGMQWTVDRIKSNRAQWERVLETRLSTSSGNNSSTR
How it was run: (§1)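 Full-length PDEs used as supernatants of sonicated overexpressing cells: Sf21 for TbrPDEB1 and hPDE4A1/4B1/4C1/4D3, yeast for TbrPDEB2. Inhibition of ³H-cAMP hydrolysis measured by scintillation proximity assay with 0.5 μM cAMP substrate, in at least duplicates. Enzyme adjusted for <20% substrate consumption; blanks used denatured protein. IC50 obtained by nonlinear regression of dose-response curves.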

[2] = Cytotoxicity against human MRC5 cells after 72 hrs by resazurin assay; format: cell-based
[3] = system: Trypanosoma brucei brucei; experiment: microbe, parasite or virus in culture; details: Squib-427, 72 h
[4] = system: Trypanosoma brucei brucei; experiment: Induction of morphological changes in wild type blood form of Trypanosoma brucei brucei assessed as multiple nuclei and kinetoplasts formation after 12 hrs by microscopic analysis; format: functional, organism-based
How it was run: (§2)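 Bloodstream T. b. brucei trypomastigotes at 1x10^6/mL incubated 12 h with 1, 5 or 10 μM compound or vehicle. Cells washed in saline, spread on slides, fixed 15 min in 2% formaldehyde, stained 30 min with Syto-9 (250 nM) and Nile Red. More than 300 cells per sample scored manually by microscopy as 1N1K, 1N2K, 2N1K or >2N2K.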

[5] = system: Trypanosoma brucei brucei; experiment: Antitrypanosomal activity against wild type blood form of Trypanosoma brucei brucei assessed as parasite lysis at 10 uM after 48 hrs; format: functional, organism-based
[6] = system: Trypanosoma brucei brucei; experiment: Induction of morphological changes in wild type blood form of Trypanosoma brucei brucei assessed as multiple nuclei and kinetoplasts formation at 10 uM after 12 hrs by microscopic analysis; format: functional, organism-based; how it was run: as §2
Trypanosoma brucei = experiment: Increase in intracellular cAMP level in Trypanosoma brucei 427 expressing cAMP-FRET sensor by FRET assay; format: functional, organism-based
How it was run: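 Procyclic T. brucei 427 stably expressing an EPAC1-based cAMP FRET sensor (EP procyclin locus, neomycin selection), grown in SDM79 with 5% FCS. Log-phase cells washed in HBSS and used at 5-6 x 10^7/mL. Drug dilutions in DMSO (1 µL/well) mixed with HBSS, then cell suspension added at 27 °C.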

[7] = system: Trypanosoma brucei rhodesiense; experiment: Antitrypanosomal activity against trypomastigotes of Trypanosoma brucei rhodesiense STIB-900 after 72 hrs by fluorescence assay; details: STIB-900, 72 h
Trypanosoma cruzi = experiment: Antitrypanosomal activity against trypomastigotes of Trypanosoma cruzi after 72 hrs by fluorescence assay
[8] = Inhibition of Trypanosoma brucei recombinant TbrPDEB2 expressed in yeast assessed as reduction of [3H]-cAMP hydrolysis by scintillation proximity assay; how it was run: as §1

Row | SMILES | pIC50 [1] | also measured
1 | COc1ccc(C2=NN(C(C)C)C(=O)C2(C)C)cc1OCc1cccc2ccccc12 | 6.10 | 
2 | COc1ccc(COc2cc(C3=NN(C4CCCCCC4)C(=O)C3(C)C)ccc2OC)cc1 | 6.10 | CC50 at 72 h [2]: > 64000 nM; pIC50 [3]: 5.00
3 | COc1ccc(C2=NNC(=O)C2(C)C)cc1OCc1ccccc1 | 5.20 | 
4 | COc1ccc(C2=NN(C)C(=O)C2(C)C)cc1OCc1ccccc1 | 5.00 | 
5 | COc1ccc(C2=NN(C(C)C)C(=O)C2(C)C)cc1Br | < 5.00 | 
6 | COc1ccc(CCOc2cc(C3=NN(C(C)C)C(=O)C3(C)C)ccc2OC)cc1 | 6.08 | 
7 | COc1ccc(C2=NN(C3CCCCCC3)C(=O)C2(C)C)cc1OCCCCOc1ccc(-c2nn[nH]n2)cc1 |  | Activity [4]: Dose-dependent effect; inhibition [5]: Active; Activity [6]: Active; Activity (Trypanosoma brucei): Dose-dependent effect; pIC50 [7]: 7.22; pIC50 (Trypanosoma cruzi): 5.12; pIC50 [8]: 7.14; pIC50 [3]: 6.28
8 | COc1ccc(C2=NN(C3CCCCCC3)C(=O)C2(C)C)cc1Br | 5.60 | 
9 | COc1ccc(C2=NN(C(C)C)C(=O)C2(C)C)cc1OCCCCOc1ccc(C#N)cc1 | 5.30 | 
10 | COc1ccc(C2=NN(C(C)C)C(=O)C2(C)C)cc1O | < 5.00 | 
11 | COc1ccc(C2=NN(C(C)C)C(=O)C2(C)C)cc1OCc1ccccn1 | 5.60 | 
12 | COc1ccc(C2=NNC(=O)C2(C)C)cc1Br | < 5.00 | CC50 at 72 h [2]: > 64000 nM; pIC50 [3]: < 4.19
13 | COc1ccc(C2=NN(C3CCCCCC3)C(=O)C2(C)C)cc1O | < 5.00 | 
14 | COc1ccc(C2=NNC(=O)C2(C)C)cc1Cl | < 5.00 | 
15 | COc1ccc(C2=NN(C3CCCCCC3)C(=O)C2(C)C)cc1OCc1cccc2ccccc12 | 6.60 | 
16 | COc1ccc(C2=NN(C3CCCCCC3)C(=O)C2(C)C)cc1OCCCCOc1ccc(C#N)cc1 | 6.80 | 
